The target in assay [1] is T1, Adenosine receptor A2a (Homo sapiens, UniProt P29274). The assay is described as follows: Displacement of [3H]ZM241385 from human adenosine A2A receptor expressed in human HeLa cells at 10 uM after 30 mins by beta scintillation counting. The class given is cell-based. In short, it runs like this:
(§1)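 Membranes from HeLa-A2A cells, 10 lg protein, in 50 mM Tris–HCl, 1 mM EDTA, 10 mM MgCl2, 2 UI/mL adenosine deaminase, pH 7.4; 3 nM [3H]ZM241385, 30 min at 25 °C, duplicates. 50 µM NECA defined non-specific binding. Single 10 µM point or six concentrations 10 nM–100 µM; Ki by Cheng–Prusoff.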
On the technique in general: In a radioligand displacement assay an active substance lowers the binding of a labelled ligand.

Assay [2] has as its target T2, Adenosine receptor A2b (Homo sapiens) (UniProt P29275).
T2 sequence (whole entry): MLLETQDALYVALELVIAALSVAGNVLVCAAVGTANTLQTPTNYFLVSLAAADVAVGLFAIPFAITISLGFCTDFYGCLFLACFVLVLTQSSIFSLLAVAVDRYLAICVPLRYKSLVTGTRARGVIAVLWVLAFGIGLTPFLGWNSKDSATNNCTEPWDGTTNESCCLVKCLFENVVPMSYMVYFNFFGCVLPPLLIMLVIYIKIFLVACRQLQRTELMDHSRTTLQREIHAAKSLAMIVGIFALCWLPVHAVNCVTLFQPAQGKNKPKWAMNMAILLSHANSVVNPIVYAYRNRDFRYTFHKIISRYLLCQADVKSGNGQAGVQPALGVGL
Nature of the assay: Displacement of [3H]DPCPX from human adenosine A2B receptor expressed in HEK293 cells at 10 uM after 30 mins by beta scintillation counting. The class given is cell-based.

The target of assay [3] is T3, Adenosine receptor A3 (Homo sapiens, UniProt P0DMS8).
T3 sequence (P0DMS8 whole entry): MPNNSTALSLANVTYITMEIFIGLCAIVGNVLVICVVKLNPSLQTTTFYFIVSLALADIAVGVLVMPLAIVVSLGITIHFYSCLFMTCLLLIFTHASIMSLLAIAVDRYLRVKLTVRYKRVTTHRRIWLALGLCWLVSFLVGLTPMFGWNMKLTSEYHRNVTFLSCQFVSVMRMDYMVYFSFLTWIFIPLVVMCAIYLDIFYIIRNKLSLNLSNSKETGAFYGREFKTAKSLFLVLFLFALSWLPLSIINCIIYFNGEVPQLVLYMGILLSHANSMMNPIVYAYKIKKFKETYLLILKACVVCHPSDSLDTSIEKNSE
The assay is described as follows: Displacement of [3H]NECA from human adenosine A3 receptor expressed in human HeLa cells after 180 mins by beta scintillation counting. The class given is cell-based. Put shortly: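 HeLa-A3 membranes (90 lg protein) in 50 mM Tris–HCl, 1 mM EDTA, 5 mM MgCl2, 2 UI/mL adenosine deaminase, pH 7.4; 30 nM [3H]NECA, 180 min at 25 °C, triplicates, GF/B filtration. Non-specific with 100 µM (R)-PIA. Tested at 10 µM or six concentrations 10 nM–100 µM; Ki by Cheng–Prusoff.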

The target in assay [4] is T1, Adenosine receptor A2a. Nature of the assay: Displacement of [3H]ZM241385 from human adenosine A2A receptor expressed in human HeLa cells after 30 mins by beta scintillation counting. It counts as cell-based. Put shortly:
as §1

For assay [5], the target named is T1, Adenosine receptor A2a. The assay is described as follows: Antagonist activity at human adenosine A2A receptor expressed in CHO cells assessed as inhibition of […]-induced cAMP accumulation pre-incubated for 15 mins by enzyme immunoassay. The class given is functional, cell-based. In short, it runs like this: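 CHO-A2A cells, 10,000/well, in DMEM F-12 with 10% FCS; pre-incubated 15 min at 37 °C with 30 µM rolipram and test compound, then stimulated with 1 µM NECA for 15 min. cAMP measured by enzyme immunoassay at 450 nm; antagonist pKB derived from IC50 via Leff–Dougall equation.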
For orientation: cAMP levels reflect the balance of adenylyl cyclase and phosphodiesterase activity.

Assay [6] concerns the target T4, Alpha-2A adrenergic receptor (Homo sapiens) (UniProt P08913).
T4 sequence (whole entry): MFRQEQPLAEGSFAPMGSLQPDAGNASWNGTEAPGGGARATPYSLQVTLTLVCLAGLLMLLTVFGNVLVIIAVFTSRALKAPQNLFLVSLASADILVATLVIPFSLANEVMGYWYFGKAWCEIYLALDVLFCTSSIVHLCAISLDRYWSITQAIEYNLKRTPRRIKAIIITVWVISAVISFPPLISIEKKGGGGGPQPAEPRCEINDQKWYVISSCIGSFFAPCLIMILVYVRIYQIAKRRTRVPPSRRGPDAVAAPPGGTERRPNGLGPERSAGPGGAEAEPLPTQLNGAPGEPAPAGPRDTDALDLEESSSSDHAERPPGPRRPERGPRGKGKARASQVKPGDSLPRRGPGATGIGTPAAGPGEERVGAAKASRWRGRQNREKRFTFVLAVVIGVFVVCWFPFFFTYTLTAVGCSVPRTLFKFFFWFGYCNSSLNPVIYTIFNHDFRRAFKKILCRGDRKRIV
The assay is described as follows: Displacement of [3H]MK912 from human adrenergic alpha2A receptor expressed in CHO cells at 10 uM after 30 mins by beta scintillation counting. It counts as cell-based. Put shortly: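 CHO-a2A membranes (25 lg protein) in 25 mM Na2PO4, pH 7.4, with 0.37 nM [3H]MK-912 and compound at 10 µM; 30 min at 25 °C, duplicates. Non-specific binding with 100 µM norepinephrine; filtration and scintillation counting.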

For assay [7], the target named is Histamine H1 receptor (Homo sapiens) (UniProt P35367). The assay is described as follows: Displacement of [3H]pyrilamine from human histamine H1 receptor expressed in CHO cells at 10 uM after 60 mins by beta scintillation counting. It counts as cell-based. In short, it runs like this: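 CHO-H1 membranes (1 lg protein) in 50 mM Tris–HCl pH 7.4 with 2 nM [3H]pyrilamine and compound at 10 µM; 60 min at 27 °C, duplicates. 10 µM triprolidine for non-specific binding; GF/C filtration, scintillation counting.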
Sequence of Histamine H1 receptor (Homo sapiens) (P35367 whole entry): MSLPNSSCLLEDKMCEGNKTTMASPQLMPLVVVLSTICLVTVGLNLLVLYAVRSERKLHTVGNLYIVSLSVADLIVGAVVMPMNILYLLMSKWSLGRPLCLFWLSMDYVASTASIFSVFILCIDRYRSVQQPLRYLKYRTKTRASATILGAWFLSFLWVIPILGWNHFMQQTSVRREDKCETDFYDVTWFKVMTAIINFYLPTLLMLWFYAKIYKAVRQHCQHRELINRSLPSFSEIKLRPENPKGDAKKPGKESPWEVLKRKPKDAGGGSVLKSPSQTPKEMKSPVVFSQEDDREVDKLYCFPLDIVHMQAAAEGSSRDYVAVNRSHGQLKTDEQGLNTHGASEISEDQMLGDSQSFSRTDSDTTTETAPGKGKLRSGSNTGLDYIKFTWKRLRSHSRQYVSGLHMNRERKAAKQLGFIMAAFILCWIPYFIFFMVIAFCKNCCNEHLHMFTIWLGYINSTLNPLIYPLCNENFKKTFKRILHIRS

The target in assay [8] is 5-hydroxytryptamine receptor 7 (Homo sapiens) (UniProt P34969). Nature of the assay: Displacement of [3H]SB269970 from human 5HT7 receptor expressed in HEK293 cells at 10 uM after 60 mins by beta scintillation counting. The class given is cell-based. Put shortly: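 HEK-293-5-HT7 membranes (5 lg protein) in 50 mM Tris–HCl, 4 mM CaCl2, 1 mM ascorbic acid, 0.1 mM pargyline, pH 7.4; 2 nM [3H]SB269970, compound at 10 µM, 60 min at 37 °C, duplicates. Non-specific defined with 25 µM clozapine.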
Sequence of 5-hydroxytryptamine receptor 7 (Homo sapiens) (P34969 whole entry): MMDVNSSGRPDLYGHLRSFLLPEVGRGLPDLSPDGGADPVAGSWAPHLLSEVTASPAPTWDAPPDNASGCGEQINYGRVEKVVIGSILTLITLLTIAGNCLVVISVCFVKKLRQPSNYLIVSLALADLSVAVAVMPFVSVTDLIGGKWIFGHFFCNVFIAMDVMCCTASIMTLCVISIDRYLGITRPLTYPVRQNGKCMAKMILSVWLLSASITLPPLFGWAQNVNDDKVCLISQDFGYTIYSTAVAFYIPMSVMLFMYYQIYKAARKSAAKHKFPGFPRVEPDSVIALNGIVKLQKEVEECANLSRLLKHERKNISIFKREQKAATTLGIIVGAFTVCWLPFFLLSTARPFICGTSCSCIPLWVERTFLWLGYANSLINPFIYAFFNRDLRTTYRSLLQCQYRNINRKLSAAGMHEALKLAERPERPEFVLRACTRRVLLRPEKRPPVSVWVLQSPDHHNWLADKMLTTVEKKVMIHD

The target of assay [9] is T5, Adenosine receptor A1 (Homo sapiens) (UniProt P30542).
T5 sequence (whole entry): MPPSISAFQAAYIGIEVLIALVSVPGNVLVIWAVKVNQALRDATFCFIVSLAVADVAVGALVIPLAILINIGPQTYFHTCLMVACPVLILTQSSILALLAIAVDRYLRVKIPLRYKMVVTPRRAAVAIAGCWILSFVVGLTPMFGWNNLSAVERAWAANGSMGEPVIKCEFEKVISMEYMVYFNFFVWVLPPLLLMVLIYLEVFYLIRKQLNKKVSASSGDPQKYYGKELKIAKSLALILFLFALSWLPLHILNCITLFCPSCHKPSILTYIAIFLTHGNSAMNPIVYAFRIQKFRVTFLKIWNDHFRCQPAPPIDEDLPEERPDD
Nature of the assay: Displacement of [3H]DPCPX from human adenosine A1 receptor expressed in CHO cells at 10 uM after 60 mins by beta scintillation counting. The class given is cell-based. In short, it runs like this: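 Membranes of CHO-A1 cells (15 lg protein) in 20 mM Hepes, 100 mM NaCl, 10 mM MgCl2, 2 units/ml adenosine deaminase, pH 7.4, with 2 nM [3H]DPCPX; 60 min at 25 °C, duplicates. Non-specific binding with 10 µM (R)-PIA. Filtration, scintillation counting. Single point at 10 µM or six concentrations 10 nM–100 µM; Ki by Cheng–Prusoff.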

Structures are written as SMILES.

Broadly, the inhibition is the drop in the measured response relative to a control, in per cent. One may read the Ki as a dissociation constant, usually derived from enzyme kinetics or from competition with a known ligand. A word on the pKb: it is −log10 of the Kb, conventionally taken in molar units.

T1 sequence (P29274 whole entry): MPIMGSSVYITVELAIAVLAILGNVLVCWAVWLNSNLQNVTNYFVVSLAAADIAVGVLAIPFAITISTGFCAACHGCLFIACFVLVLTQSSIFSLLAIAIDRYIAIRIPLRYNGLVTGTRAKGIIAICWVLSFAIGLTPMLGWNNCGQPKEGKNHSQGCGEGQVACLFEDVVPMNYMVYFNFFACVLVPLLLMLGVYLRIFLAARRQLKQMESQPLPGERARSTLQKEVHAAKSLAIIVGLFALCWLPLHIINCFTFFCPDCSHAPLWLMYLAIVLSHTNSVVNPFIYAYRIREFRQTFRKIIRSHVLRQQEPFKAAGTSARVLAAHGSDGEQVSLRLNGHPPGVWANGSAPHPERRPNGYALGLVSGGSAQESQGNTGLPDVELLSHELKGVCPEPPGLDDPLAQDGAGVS

As to `Cc1ccc(-c2nc(C(=O)Nc3ccccn3)c3n2CCCCC3)cc1`, the values for the inhibition in assay [1], in [2] and in assay [9] were 68.9%, 19% and 38.9%, respectively. For the same compound, the inhibition constant (Ki) is 3160 nM in assay [3] and 2510 nM in assay [4]. The pKb in assay [5] is 5.1. Besides, the Activity in [6] worked out at 12%; in [7] it was 39%; in assay [8] it was 18%.

Values taken from ChEMBL document CHEMBL1158568, “In silico directed chemical probing of the adenosine receptor family” (Bioorg Med Chem, 2010).
